From PubChem
HTRA1 inh: HTRA1 serine protease inhibitors, primary screen, biochemical, fluorescence polarization, HTS; Q92743; recombinant HTRA1, FP-rhodamine activity-based probe; inhibition, % at 5.96 µM; actives 0.5% (n = 340,000); AID 504803, 2011; in the data active = inhibition above about 36%
pPAFAH FP inh: pPAFAH enzyme inhibitors, primary screen, biochemical, fluorescence polarization, human. inhibition, % at 3.39 µM. actives 1.5% (n = 330,000). recombinant pPAFAH, FP-rhodamine probe fluorescence polarization;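 active = inhibition above the mean inhibition across the screen plus 3 SD, cut at about 25% in these data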;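 also: inhibitors block binding of the rhodamine activity-based probe so polarization drops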
Target sequence (Q13093 whole entry, looked up): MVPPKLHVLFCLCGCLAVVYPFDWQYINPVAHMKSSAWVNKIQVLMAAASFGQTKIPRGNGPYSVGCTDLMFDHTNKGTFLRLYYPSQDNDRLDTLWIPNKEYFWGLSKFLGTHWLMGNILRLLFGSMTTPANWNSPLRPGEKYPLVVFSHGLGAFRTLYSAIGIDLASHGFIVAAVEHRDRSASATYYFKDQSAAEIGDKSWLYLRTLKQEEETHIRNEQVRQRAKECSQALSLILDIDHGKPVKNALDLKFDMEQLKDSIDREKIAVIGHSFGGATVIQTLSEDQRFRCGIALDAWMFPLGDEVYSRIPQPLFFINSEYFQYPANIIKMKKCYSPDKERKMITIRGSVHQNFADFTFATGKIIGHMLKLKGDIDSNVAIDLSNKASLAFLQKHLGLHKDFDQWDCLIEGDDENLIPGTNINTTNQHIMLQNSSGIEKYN
PAFAH1B3 inh: PAFAH1B3 enzyme inhibitors, primary screen, biochemical, fluorescence polarization, human. Platelet-activating factor acetylhydrolase IB subunit alpha1 (Homo sapiens), Q15102. recombinant PAFAH1B3, FP-rhodamine probe. inhibition, % at 3.39 µM. actives 0.28% (n = 340,000). AID 492972, 2010;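 active = inhibition above the screen-wide average of all tested compounds plus 3 SD, cut at about 25% in these data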
mABHD4 FP: ABHD4 inhibitors, primary screen, biochemical, fluorescence polarization, mouse | (Lyso)-N-acylphosphatidylethanolamine lipase (Mus musculus), Q8VD66 | purified mABHD4, FP-Rh probe fluorescence polarization | inhibition, % at 8.92 µM | actives 0.54% (n = 370,000) | AID 720543, 2013;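 active = inhibition exceeding the mean over every tested compound plus 3 SD, cut at about 30% in these data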
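Test system: mABHD4 protein; Read-out basis: % inhibition; Incubation: 45 min + 60 min at 25 °C; Repeats: single replicate; Technique: fluorescence polarization with parallel and perpendicular emission, 525/598 nm; Compound: 8.92 µM, single dose; Benchmarks: full inhibition S159A mutant plus DMSO, zero as sample-well median.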
PAFAH2 inh: PAFAH2 enzyme inhibitors, primary screen, biochemical, fluorescence polarization, human. Platelet-activating factor acetylhydrolase 2, cytoplasmic (Homo sapiens), Q99487. recombinant PAFAH2, FP-rhodamine activity probe. inhibition, % at 3.39 µM. actives 0.99% (n = 340,000);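 active = inhibition above the mean over all tested compounds plus 3 SD, cut at about 30% in these data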;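 also: inhibitors block probe labeling of enzyme so polarization drops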
PAFAH1B2 FP inh: PAFAH1B2 enzyme inhibitors, primary screen, biochemical, fluorescence polarization, human | Platelet-activating factor acetylhydrolase IB subunit alpha2 (Homo sapiens), P68402 | recombinant PAFAH1B2, FP-rhodamine activity probe | inhibition, % at 3.39 µM | actives 1.2% (n = 340,000);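 active = inhibition above the mean of all tested compounds plus 3 SD, cut at about 24% in these data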
A number is an active result; . = inactive; / = not tested or not shown. Most compounds without a hit are left out; they make up all but 2.8% or so of the library.

SMILES	HTRA1 inh	pPAFAH FP inh	PAFAH1B3 inh	mABHD4 FP	PAFAH2 inh	PAFAH1B2 FP inh
COc1cc(CNC(=O)CCCC/C=C/C(C)C)ccc1O	.	25	.	.	.	.
CC1(C)C(=O)Nc2ccccc2N1C(=O)COC(=O)Cc1ccc(Cl)c(Cl)c1	.	.	.	.	.	28
CC(=O)NS(=O)(=O)c1ccc(NC(=O)CC23CC4CC(CC(Br)(C4)C2)C3)cc1	.	.	.	.	.	25
CC(C)[C@H](NC(=O)OCc1ccccc1)C(=O)N[C@@H](Cc1ccccc1)C1(O)CN(C)C(C(=O)NCc2ccccn2)CO1 (stereo partly drawn)	/	/	/	.	/	/
COC(=O)[C@H](C(C)C)N(Cc1cn(Cc2ccc(C)cc2)nn1)S(=O)(=O)c1ccccc1Br	/	/	/	.	/	/
CCN(C(=O)[C@@H]1CC(=O)O[C@@H]1c1ccccc1)c1ccccc1	/	/	/	.	/	/
CCc1ccccc1NC(=O)C1CCC(=O)N(c2ccc(OC)cc2)C1c1ccc(OC)cc1 (stereo not drawn)	/	/	/	.	/	/
COc1ccc2c(c1)N=CN1CCc3c([nH]c4ccccc34)C3=NCC[C@@]321	/	/	/	.	/	/
Cc1ccc(O)c(NC(=S)NC(=O)/C=C/c2ccco2)c1	.	25	.	.	.	.
O=C1/C(=C/c2ccc(F)cc2)SC(=S)N1Nc1ncc(C(F)(F)F)cc1Cl	.	.	.	.	.	.
COc1ccc(/C=C\C(=O)CC(O)(c2ccccc2)C(F)(F)F)cc1 (stereo not drawn)	.	.	.	.	.	30
COc1cccc(/C=N/NC(=O)C(=O)Nc2ccccc2OC(F)(F)C(F)F)c1O	.	.	27	.	35	.
COc1ccc(NS(=O)(=O)c2cccc(C(=O)NNC(=O)CNC(=O)c3ccc(C)cc3)c2)cc1	.	34	.	.	.	.
Cc1cccc(Oc2nc(CN3CCOCC3)nc3sc4c(c23)CCCC4)c1	.	31	.	.	.	.
Cc1cc(=O)oc2c3c(cc(OCC(=O)NCc4ccccc4)c12)OC(C)(C)CC3	.	33	.	.	.	.
CC(C)(C)N(Cc1cn(CC2CCCCC2)nn1)S(=O)(=O)c1ccc(F)cc1Br	/	/	/	.	/	/
c1cc(-c2ccsc2)n2ccnc2c1	/	/	/	.	/	/
COC(=O)[C@]12C[C@H](CC(=O)NCc3ccc(OC)c(OC)c3)C(=O)N(Cc3ccc4c(c3)OCO4)C1=C[C@H](C(C)(C)C)O[C@@H]2C	/	/	/	.	/	/
CC1(C)CC(=O)C=C(Nc2ccccc2NC(=O)c2cc(Cl)ccc2F)C1	/	/	/	.	/	/
O=C(COC(=O)c1ccccc1C(=O)c1ccc(Cl)cc1)NCC1CCCO1 (stereo not drawn)	.	.	.	.	.	.
Cc1oc(C)c2c(=O)ccc3c(c12)OC(N)=C(C#N)C3c1ccccc1 (stereo not drawn)	.	.	.	.	.	.
COc1ccccc1-n1c(SCC(=O)N2CCOCC2)nc(O)cc1=O	.	34	.	.	.	.
COC(=O)c1sc(-c2ccc(C(C)(C)C)cc2)cc1NC(=O)COCC(=O)O	/	28	/	.	/	/
Cc1nn(-c2ccccc2)c(C)c1NC(=O)COC(=O)CC(C)c1ccccc1 (stereo not drawn)	.	27	.	.	.	.
COc1cc(CC(=O)Nc2ccc(Cl)c(C(F)(F)F)c2)cc(OC)c1OC	.	.	.	.	.	.
SMILES	HTRA1 inh	pPAFAH FP inh	PAFAH1B3 inh	mABHD4 FP	PAFAH2 inh	PAFAH1B2 FP inh
Cn1c(=O)c(NC2CCCCC2)c2c3c(cccc31)C(=O)c1ccccc1-2	.	/	.	.	.	.
COC(=O)c1sccc1NC(=O)CC1C(=O)NCCN1C(=O)Nc1ccc(OCc2ccccc2)cc1 (stereo not drawn)	.	.	.	.	.	61
CCCN1CCN(C(=O)c2ccc3nc(CC)c(CC)nc3c2)CC1	.	.	.	.	.	.
O=C(/C=C/c1ccc(F)cc1)NC(=S)NNC(=O)[C@H]1C[C@@H]1c1ccccc1	.	.	.	.	.	59
NC(=O)c1c(N)[nH]c(C(=O)c2ccccc2)c1-c1cccc2ccccc12	/	/	/	.	/	/
CC(=O)Nc1ccc(NC(=O)C(C)OC(=O)CSc2ccc(Br)cc2C)cc1 (stereo not drawn)	.	.	.	.	.	24
Nc1ccc(Oc2ccc(N)c([N+](=O)[O-])c2)cc1[N+](=O)[O-]	.	/	/	.	/	/
COc1ccc2c(c1)CCCN2C(=O)C1CCCN(S(=O)(=O)c2cc(OC)ccc2OC)C1 (stereo not drawn)	/	/	/	.	/	/
CN(Cc1ccccc1F)C(=O)CCNC(=O)c1ccc(C(C)(C)C)cc1	.	.	.	.	.	28
N#CCC[C@@H]1CC[C@]2(CCCN(S(=O)(=O)C3CCCCC3)C2)O1	/	/	/	.	/	/
C[C@H]1COC(=O)[C@@H](Cc2ccc(F)cc2)CC/C=C/C[C@H](CC(=O)N(CCO)Cc2ccccc2)C(=O)N1	.	.	.	.	.	25
NS(=O)(=O)c1cccc(NC(=O)CC23CC4CC(C2)CC(CC(=O)Nc2cccc(S(N)(=O)=O)c2)(C4)C3)c1	.	.	.	.	.	36
O=C(O)c1ccc(-c2ccc(/C=C3\NC(=O)N(Cc4ccc(Cl)cc4)C3=O)o2)cc1Cl	.	/	.	.	30	.
CCOc1ccc(S(=O)(=O)Nc2ccc(C(=O)NCC3(N4CCCCC4)CCCCC3)cc2)cc1	.	.	.	.	.	.
CCOC(=O)CSc1ccc(S(=O)(=O)N2CCC(C)CC2)cc1[N+](=O)[O-]	.	.	.	.	.	26
O=C(N/N=C/c1ccc(O)c(Br)c1)c1cc2c(ccc3ccccc32)o1	.	/	.	.	.	.
CCC[C@@H](CN1CCC[C@H]1CN1C(N)=NC[C@@H]1Cc1ccccc1)N1C[C@@H](Cc2ccccc2)N(CCc2ccc(Cl)c(Cl)c2)C1=N	.	.	.	34	.	.
CN1CCN(C(c2ccc(C(F)(F)F)cc2)c2cc(Cl)c3cccnc3c2O)CC1 (stereo not drawn)	/	.	/	.	/	/
COc1cc(/C=N/NC(=O)CSc2cc(C)c(Br)cc2C)ccc1O	.	.	.	.	.	.
O=C(CSc1nnc(CCc2ccccc2)n1-c1ccc(Cl)cc1)NCc1ccccc1	.	35	.	.	.	.
O=C1C(Cl)=C(NS(=O)(=O)c2ccc([N+](=O)[O-])cc2)C(=O)c2ccccc21	.	.	.	30	.	.
O=C(NCCSc1ncc(-c2ccc(F)cc2)[nH]1)c1ccc2c(c1)OCO2	.	.	.	.	.	33
